Assay results reported in ChEMBL document CHEMBL1142895, “Discovery of a new insecticide lead by optimizing a target-diverse scaffold: tetrazolinone derivatives” (2007).
Activity calls are given as the source filed them. The rule behind the calls is not given here.

What was measured:
Cucumis sativus [1] = assay: Herbicidal activity against Cucumis sativus at 450 g ai/ha in greenhouse in vivo test; format: functional, organism-based
Triticum aestivum [2] = assay: Inhibition of root growth of Triticum aestivum at 100 mg/L; format: functional
How it was run: (§1)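 Seeds of each species were grown in Petri dishes with 10 seeds per dish, at 28 °C, 70–80% RH, 16:8 h light:dark photoperiod and 3000 lx light for 5 days. Root and stem lengths were measured for the 10 seeds and averaged. Each test and its controls were run in three replicates, and the data were given probit analysis.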

Radish [3] = assay: Inhibition of stem growth of Raphanus sativus at 100 mg/L; format: functional; how it was run: as §1
Tetranychus cinnabarinus = assay: Insecticidal activity against Tetranychus cinnabarinus at 250 mg/L; format: functional
How it was run: (§2)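 Groups of 10 of each species were placed in glass Petri dishes and sprayed with test solution using a Potter sprayer. After air-drying, they were held under normal rearing conditions. Mortality at 72 h was taken from the number and size of live larvae relative to untreated controls.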

Aphis = assay: Insecticidal activity against Aphis medicagini at 250 mg/L; format: functional; how it was run: as §2
Echinochloa crus-galli [4] = assay: Inhibition of stem growth of Echinochloa crus-galli at 100 mg/L; format: functional; how it was run: as §1
Cucumis sativus [5] = assay: Inhibition of stem growth of Cucumis sativus at 100 mg/L; format: functional; how it was run: as §1
Triticum aestivum [6] = assay: Herbicidal activity against Triticum aestivum at 450 g ai/ha in greenhouse in vivo test; format: functional, organism-based
Sorghum bicolor [7] = assay: Herbicidal activity against Sorghum bicolor at 450 g ai/ha in greenhouse in vivo test; format: functional, organism-based
[8] = tested on: Brassica rapa subsp. oleifera; assay: Inhibition of stem growth of Brassica campestris at 100 mg/L; format: functional; how it was run: as §1
Echinochloa crus-galli [9] = assay: Inhibition of root growth of Echinochloa crus-galli at 100 mg/L; format: functional; how it was run: as §1
Triticum aestivum [10] = assay: Inhibition of stem growth of Triticum aestivum at 100 mg/L; format: functional; how it was run: as §1
[11] = tested on: Brassica rapa subsp. oleifera; assay: Inhibition of root growth of Brassica campestris at 100 mg/L; format: functional; how it was run: as §1
Sorghum bicolor [12] = assay: Inhibition of stem growth of Sorghum bicolor at 100 mg/L; format: functional; how it was run: as §1
Radish [13] = assay: Inhibition of root growth of Raphanus sativus at 100 mg/L; format: functional; how it was run: as §1
Echinochloa crus-galli [14] = assay: Herbicidal activity against Echinochloa crus-galli at 450 g ai/ha in greenhouse in vivo test; format: functional, organism-based
Sorghum bicolor [15] = assay: Inhibition of root growth of Sorghum bicolor at 100 mg/L; format: functional; how it was run: as §1
[16] = tested on: Brassica rapa subsp. oleifera; assay: Herbicidal activity against Brassica campestris at 450 g ai/ha in greenhouse in vivo test; format: functional, organism-based
Radish [17] = assay: Herbicidal activity against Raphanus sativus at 450 g ai/ha in greenhouse in vivo test; format: functional, organism-based
Cucumis sativus [18] = assay: Inhibition of root growth of Cucumis sativus at 100 mg/L; format: functional; how it was run: as §1

SMILES	Activity (Cucumis sativus [1])	inhibition at 100 µg/mL (Triticum aestivum [2])	inhibition at 100 µg/mL (Radish [3])	Activity (Tetranychus cinnabarinus)	Activity (Aphis)	inhibition at 100 µg/mL (Echinochloa crus-galli [4])	inhibition at 100 µg/mL (Cucumis sativus [5])	Activity (Triticum aestivum [6])	Activity (Sorghum bicolor [7])	inhibition at 100 µg/mL [8]	inhibition at 100 µg/mL (Echinochloa crus-galli [9])	inhibition at 100 µg/mL (Triticum aestivum [10])	inhibition at 100 µg/mL [11]	inhibition at 100 µg/mL (Sorghum bicolor [12])	inhibition at 100 µg/mL (Radish [13])	Activity (Echinochloa crus-galli [14])	inhibition at 100 µg/mL (Sorghum bicolor [15])	Activity [16]	Activity (Radish [17])	inhibition at 100 µg/mL (Cucumis sativus [18])
O=c1n(Cc2nnc(SCc3cccc(Cl)c3)s2)nnn1-c1ccc(Cl)cc1	inactive	60%	30%	5.7%	2.9%	0%	40%	inactive	inactive	0%	0%	70%	0%	50%	50%	inactive	40%	inactive	inactive	0%
CCOC(=O)C(C)Sc1nnc(Cn2nnn(-c3ccc(Cl)cc3)c2=O)s1 (stereo not given)	inactive	70%	50%	0%	0%	40%	60%	inactive	inactive	80%	50%	50%	85%	70%	80%	inactive	80%	inactive	inactive	60%
O=c1n(Cc2cccc(F)c2)nnn1-c1ccc(Cl)cc1	inactive	40%	0%	5.7%	0%	0%	30%	inactive	inactive	0%	70%	40%	0%	0%	0%	inactive	0%	inactive	inactive	50%
O=c1n(Cc2ccc(Br)cc2)nnn1-c1ccc(Cl)cc1	inactive	0%	0%	0%	13.3%	0%	0%	inactive	inactive	0%	0%	30%	0%	0%	0%	inactive	0%	inactive	inactive	0%
O=c1n(Cc2ccccc2F)nnn1-c1ccc(Cl)cc1	inactive	0%	0%	10%	5%	0%	0%	inactive	inactive	0%	0%	0%	0%	0%	0%	inactive	0%	inactive	inactive	0%
CCOC(=O)C(C)n1nnn(-c2ccc(Cl)cc2)c1=O (stereo not given)	inactive	80%	50%	97.1%	0%	0%	0%	inactive	inactive	0%	0%	70%	0%	40%	70%	inactive	95%	inactive	inactive	0%
COc1cc(-n2nnn(C)c2=O)c(Cl)cc1Cl	inactive	70%	0%	100%	0%	30%	60%	inactive	inactive	0%	30%	50%	0%	30%	0%	inactive	70%	inactive	inactive	60%
Cc1ccc(Cn2nnn(-c3ccc(Cl)cc3)c2=O)cc1	inactive	0%	0%	0%	3.3%	0%	0%	inactive	inactive	0%	0%	0%	0%	0%	0%	inactive	0%	inactive	inactive	0%
O=c1n(Cc2nnc(SCc3ccccc3)s2)nnn1-c1ccc(Cl)cc1	inactive	60%	40%	2.9%	5.7%	70%	60%	inactive	inactive	50%	60%	60%	60%	70%	60%	inactive	60%	inactive	inactive	60%
O=c1n(Cc2cccc(Cl)c2)nnn1-c1ccc(Cl)cc1	inactive	0%	0%	0%	0%	0%	0%	inactive	inactive	0%	0%	0%	0%	0%	0%	inactive	0%	inactive	inactive	0%
Cc1cccc(Cn2nnn(-c3ccc(Cl)cc3)c2=O)c1	inactive	0%	70%	4.3%	8.3%	0%	0%	inactive	inactive	90%	0%	0%	80%	0%	80%	inactive	0%	inactive	inactive	0%
CC(C)(C)c1ccc(CSc2cnn(C(C)(C)C)c(=O)c2Cl)cc1 [PYRIDABEN]				100%																
C=CCn1nnn(-c2ccccc2Cl)c1=O	inactive	50%	0%	98.6%	1.7%	0%	60%	inactive	inactive	60%	0%	50%	0%	0%	0%	inactive	0%	inactive		0%
